The target of experiment [1] is RAF proto-oncogene serine/threonine-protein kinase (Homo sapiens) (UniProt P04049). The experiment in a line: Inhibition of RAF1 at 1 uM in presence of 100 uM ATP by Select Screen kinase assay relative to untreated control. In a few lines:
(§1)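 Commercial SelectScreen profiling panel of 220 purified kinases. Each kinase was tested at a single inhibitor concentration of 1 μM, and activity was expressed as percent inhibition.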

Experiment [2] addresses SRSF protein kinase 1 (Homo sapiens) (UniProt Q96SB4). Kind of experiment: Inhibition of SRPK1 at 1 uM in presence of 100 uM ATP by Select Screen kinase assay relative to untreated control. In a few lines:
as §1

Experiment [3] deals with G protein-coupled receptor kinase 6 (Homo sapiens) (UniProt P43250). The experiment in a line: Inhibition of GRK6 at 1 uM in presence of 10 uM ATP by Select Screen kinase assay relative to untreated control. In a few lines: (§2)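 Single-concentration profiling at 1 μM against a panel of 220 purified kinases, run as an outsourced SelectScreen kinase profiling service. Activity is expressed as percent inhibition.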

For experiment [4], the target named is T1, G protein-coupled receptor kinase 3 (Homo sapiens) (UniProt P35626).
T1 sequence (whole entry): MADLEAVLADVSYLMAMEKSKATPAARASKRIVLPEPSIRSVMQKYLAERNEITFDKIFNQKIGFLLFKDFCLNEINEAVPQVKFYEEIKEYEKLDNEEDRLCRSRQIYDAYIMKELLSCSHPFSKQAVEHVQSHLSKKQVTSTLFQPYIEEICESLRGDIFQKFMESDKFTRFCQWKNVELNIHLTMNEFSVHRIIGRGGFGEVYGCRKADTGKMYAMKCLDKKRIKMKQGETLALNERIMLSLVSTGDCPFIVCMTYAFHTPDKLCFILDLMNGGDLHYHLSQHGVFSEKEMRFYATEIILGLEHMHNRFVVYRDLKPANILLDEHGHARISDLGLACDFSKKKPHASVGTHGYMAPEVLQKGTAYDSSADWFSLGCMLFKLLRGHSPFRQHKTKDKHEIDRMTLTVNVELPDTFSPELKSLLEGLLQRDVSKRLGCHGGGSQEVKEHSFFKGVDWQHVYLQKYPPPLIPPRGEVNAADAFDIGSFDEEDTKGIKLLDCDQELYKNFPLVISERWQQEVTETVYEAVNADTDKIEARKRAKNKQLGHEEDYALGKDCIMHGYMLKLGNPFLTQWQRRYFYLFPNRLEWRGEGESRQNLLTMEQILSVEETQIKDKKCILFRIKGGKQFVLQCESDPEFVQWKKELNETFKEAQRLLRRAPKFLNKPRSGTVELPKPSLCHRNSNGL
Kind of experiment: Inhibition of ADRBK2 at 1 uM in presence of 10 uM ATP by Select Screen kinase assay relative to untreated control. In a few lines:
(§3)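 Single-point screen at 1 μM against a panel of 220 purified kinases, run by Invitrogen staff as a SelectScreen profiling service. Read-out is percent inhibition of kinase activity.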

For experiment [5], the target named is High affinity nerve growth factor receptor (Homo sapiens) (UniProt P04629). Kind of experiment: Inhibition of NTRK1 at 1 uM in presence of 100 uM ATP by Select Screen kinase assay relative to untreated control. In a few lines:
as §1

The target in experiment [6] is T2, Homeodomain-interacting protein kinase 4 (Homo sapiens) (UniProt Q8NE63).
T2 sequence (whole entry): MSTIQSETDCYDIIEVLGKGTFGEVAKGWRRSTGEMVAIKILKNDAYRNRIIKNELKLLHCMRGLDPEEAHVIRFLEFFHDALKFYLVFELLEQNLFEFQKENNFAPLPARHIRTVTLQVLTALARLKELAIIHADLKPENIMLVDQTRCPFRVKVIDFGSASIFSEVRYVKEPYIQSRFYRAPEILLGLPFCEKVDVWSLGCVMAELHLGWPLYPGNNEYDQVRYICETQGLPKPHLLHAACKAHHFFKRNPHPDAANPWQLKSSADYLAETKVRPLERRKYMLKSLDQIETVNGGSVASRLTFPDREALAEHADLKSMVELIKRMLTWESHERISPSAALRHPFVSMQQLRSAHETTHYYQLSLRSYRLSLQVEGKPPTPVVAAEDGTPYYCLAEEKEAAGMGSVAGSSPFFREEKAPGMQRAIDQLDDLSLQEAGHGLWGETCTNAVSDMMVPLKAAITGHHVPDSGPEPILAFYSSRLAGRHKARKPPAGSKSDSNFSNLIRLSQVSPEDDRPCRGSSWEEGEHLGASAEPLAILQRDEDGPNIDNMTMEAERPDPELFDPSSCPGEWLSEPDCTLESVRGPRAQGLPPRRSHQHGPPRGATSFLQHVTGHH
Kind of experiment: Inhibition of HIPK4 at 1 uM in presence of 10 uM ATP by Select Screen kinase assay relative to untreated control. In a few lines: as §2

Experiment [7] concerns the target T3, Cytoplasmic tyrosine-protein kinase BMX (Homo sapiens) (UniProt P51813).
T3 sequence (whole entry): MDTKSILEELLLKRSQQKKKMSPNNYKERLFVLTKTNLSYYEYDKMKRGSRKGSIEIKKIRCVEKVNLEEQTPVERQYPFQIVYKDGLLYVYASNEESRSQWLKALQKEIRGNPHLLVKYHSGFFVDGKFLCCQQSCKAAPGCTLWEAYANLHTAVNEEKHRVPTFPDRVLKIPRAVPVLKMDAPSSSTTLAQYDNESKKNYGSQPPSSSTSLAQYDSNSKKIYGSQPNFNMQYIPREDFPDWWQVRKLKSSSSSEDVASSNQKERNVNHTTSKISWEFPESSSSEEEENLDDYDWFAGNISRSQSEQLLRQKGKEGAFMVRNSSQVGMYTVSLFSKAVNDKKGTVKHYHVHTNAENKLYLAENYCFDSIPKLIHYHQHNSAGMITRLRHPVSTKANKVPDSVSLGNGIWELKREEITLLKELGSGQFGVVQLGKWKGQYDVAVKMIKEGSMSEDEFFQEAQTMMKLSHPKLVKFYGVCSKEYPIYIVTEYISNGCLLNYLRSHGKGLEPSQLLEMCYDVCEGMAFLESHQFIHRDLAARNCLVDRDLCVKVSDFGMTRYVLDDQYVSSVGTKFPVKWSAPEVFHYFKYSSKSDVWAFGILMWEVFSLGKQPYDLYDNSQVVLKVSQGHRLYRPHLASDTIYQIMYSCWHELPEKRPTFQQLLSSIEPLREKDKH
Kind of experiment: Inhibition of BMX at 1 uM in presence of 10 uM ATP by Select Screen kinase assay relative to untreated control. In a few lines:
as §3

The target of experiment [8] is Homeodomain-interacting protein kinase 1 (Homo sapiens) (UniProt Q86Z02). Kind of experiment: Inhibition of HIPK1 at 1 uM in presence of 10 uM ATP by Select Screen kinase assay relative to untreated control. In a few lines: as §2
In experiment [9] the target is Serine/threonine-protein kinase B-raf (Homo sapiens) (UniProt P15056). Kind of experiment: Inhibition of BRAF at 1 uM in presence of 100 uM ATP by Select Screen kinase assay relative to untreated control. In a few lines:
as §3

Experiment [10] concerns the target Dual specificity tyrosine-phosphorylation-regulated kinase 1A (Homo sapiens) (UniProt Q13627). Kind of experiment: Inhibition of DYRK1A at 1 uM in presence of 10 uM ATP by Select Screen kinase assay relative to untreated control. In a few lines:
as §3

Chain of G protein-coupled receptor kinase 6 (Homo sapiens) (P43250 whole entry, looked up): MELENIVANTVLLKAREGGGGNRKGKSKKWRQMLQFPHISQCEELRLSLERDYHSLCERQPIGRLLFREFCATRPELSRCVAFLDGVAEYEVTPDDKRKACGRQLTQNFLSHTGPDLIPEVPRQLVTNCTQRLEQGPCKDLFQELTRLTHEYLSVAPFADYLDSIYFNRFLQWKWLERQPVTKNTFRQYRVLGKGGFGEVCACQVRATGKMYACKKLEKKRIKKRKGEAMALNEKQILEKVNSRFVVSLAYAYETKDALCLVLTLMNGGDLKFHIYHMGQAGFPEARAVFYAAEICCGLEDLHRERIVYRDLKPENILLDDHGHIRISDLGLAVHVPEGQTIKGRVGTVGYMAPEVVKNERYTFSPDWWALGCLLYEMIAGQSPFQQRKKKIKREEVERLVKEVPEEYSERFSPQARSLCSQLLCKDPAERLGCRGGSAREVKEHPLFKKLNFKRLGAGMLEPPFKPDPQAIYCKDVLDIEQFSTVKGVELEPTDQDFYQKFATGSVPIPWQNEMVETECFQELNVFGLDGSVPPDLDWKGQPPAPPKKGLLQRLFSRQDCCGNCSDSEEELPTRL
Chain of Homeodomain-interacting protein kinase 1 (Homo sapiens) (Q86Z02 whole entry, looked up): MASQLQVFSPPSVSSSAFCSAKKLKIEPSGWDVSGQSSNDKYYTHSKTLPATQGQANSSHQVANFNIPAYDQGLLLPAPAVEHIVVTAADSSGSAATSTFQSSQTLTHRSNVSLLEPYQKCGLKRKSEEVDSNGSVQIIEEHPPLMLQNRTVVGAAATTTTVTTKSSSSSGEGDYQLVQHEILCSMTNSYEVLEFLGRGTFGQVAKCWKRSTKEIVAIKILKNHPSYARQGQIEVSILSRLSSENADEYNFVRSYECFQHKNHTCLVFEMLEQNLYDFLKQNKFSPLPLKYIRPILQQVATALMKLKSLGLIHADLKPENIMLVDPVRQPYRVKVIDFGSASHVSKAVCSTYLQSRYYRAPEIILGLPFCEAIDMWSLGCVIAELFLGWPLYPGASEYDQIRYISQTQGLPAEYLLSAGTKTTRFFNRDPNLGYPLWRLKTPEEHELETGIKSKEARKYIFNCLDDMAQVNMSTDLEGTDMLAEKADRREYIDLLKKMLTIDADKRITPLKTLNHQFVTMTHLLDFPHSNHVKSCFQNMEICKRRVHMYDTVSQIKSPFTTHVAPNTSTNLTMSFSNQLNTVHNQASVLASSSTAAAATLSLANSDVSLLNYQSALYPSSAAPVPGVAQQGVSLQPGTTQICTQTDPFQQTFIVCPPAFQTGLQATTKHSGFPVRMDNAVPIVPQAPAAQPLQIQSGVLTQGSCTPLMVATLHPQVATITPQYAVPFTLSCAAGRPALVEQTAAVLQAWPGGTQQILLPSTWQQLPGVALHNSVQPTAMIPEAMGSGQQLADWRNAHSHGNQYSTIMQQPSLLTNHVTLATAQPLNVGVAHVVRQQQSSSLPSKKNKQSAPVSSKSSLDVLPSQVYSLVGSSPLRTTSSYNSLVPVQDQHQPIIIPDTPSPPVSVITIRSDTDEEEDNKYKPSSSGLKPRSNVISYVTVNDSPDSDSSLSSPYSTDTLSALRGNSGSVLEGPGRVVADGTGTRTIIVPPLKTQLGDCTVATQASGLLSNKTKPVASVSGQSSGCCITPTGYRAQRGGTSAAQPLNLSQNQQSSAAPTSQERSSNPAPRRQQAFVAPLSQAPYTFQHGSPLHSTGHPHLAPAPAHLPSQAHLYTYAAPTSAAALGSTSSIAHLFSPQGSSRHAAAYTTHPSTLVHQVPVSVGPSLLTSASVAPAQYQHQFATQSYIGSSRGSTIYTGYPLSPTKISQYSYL
Chain of High affinity nerve growth factor receptor (Homo sapiens) (P04629 33-796 limits assumed): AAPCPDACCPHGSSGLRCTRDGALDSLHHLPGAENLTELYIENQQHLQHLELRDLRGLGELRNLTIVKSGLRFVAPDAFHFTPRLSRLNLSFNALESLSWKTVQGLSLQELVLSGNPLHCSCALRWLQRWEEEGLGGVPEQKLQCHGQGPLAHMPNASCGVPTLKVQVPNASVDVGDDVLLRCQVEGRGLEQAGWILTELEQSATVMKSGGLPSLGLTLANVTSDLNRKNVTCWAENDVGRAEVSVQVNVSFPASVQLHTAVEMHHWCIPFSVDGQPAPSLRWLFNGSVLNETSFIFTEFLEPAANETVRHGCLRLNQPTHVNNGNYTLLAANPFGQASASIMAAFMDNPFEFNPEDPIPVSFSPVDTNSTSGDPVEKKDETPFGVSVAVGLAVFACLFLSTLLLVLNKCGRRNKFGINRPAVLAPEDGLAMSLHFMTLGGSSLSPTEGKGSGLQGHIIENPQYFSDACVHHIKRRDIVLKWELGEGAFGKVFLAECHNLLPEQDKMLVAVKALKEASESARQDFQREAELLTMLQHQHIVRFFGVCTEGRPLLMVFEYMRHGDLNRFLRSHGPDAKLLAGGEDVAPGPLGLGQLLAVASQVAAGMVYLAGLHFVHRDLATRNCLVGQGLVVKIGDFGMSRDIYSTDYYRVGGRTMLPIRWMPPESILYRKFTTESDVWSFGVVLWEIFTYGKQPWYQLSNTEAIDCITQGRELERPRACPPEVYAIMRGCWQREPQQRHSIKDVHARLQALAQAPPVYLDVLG
Chain of Serine/threonine-protein kinase B-raf (Homo sapiens) (P15056 whole entry): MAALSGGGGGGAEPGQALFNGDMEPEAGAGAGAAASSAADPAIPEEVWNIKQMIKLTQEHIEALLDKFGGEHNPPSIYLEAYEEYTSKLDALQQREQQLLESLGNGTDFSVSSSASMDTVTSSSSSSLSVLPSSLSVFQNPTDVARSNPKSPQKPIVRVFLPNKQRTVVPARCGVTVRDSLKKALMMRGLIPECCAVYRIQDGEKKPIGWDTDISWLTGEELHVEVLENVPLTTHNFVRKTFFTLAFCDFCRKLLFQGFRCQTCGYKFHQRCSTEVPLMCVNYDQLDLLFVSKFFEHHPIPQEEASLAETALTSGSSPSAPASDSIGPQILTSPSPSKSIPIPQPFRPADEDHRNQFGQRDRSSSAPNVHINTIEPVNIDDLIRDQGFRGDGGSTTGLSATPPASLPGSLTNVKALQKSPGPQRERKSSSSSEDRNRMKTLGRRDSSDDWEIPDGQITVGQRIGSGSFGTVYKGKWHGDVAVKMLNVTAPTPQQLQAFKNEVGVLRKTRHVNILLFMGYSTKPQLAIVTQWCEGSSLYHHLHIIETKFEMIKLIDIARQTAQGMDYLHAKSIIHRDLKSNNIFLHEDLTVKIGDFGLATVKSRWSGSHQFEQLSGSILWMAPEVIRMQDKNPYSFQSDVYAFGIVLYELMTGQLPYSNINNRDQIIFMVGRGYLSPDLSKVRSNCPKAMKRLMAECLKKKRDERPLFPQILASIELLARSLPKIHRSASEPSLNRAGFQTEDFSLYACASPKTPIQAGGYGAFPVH
Chain of RAF proto-oncogene serine/threonine-protein kinase (Homo sapiens) (P04049 whole entry): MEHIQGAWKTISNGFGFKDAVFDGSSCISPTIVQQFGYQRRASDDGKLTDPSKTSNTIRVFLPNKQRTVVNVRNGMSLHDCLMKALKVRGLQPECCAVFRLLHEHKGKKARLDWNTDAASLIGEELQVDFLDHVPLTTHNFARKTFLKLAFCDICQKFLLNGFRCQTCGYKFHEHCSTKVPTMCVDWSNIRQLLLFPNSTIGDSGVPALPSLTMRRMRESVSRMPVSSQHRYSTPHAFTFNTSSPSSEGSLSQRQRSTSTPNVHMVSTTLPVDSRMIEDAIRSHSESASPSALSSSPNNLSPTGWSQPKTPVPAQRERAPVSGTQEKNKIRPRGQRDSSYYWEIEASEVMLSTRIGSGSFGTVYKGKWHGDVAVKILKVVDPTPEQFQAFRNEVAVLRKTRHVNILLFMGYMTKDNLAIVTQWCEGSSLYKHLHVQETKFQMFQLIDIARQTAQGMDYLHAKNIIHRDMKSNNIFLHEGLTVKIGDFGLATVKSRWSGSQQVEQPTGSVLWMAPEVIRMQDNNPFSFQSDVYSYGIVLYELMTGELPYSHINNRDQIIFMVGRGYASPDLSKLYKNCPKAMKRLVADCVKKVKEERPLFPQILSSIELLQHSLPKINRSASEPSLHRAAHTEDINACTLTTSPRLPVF
Chain of SRSF protein kinase 1 (Homo sapiens) (Q96SB4 whole entry): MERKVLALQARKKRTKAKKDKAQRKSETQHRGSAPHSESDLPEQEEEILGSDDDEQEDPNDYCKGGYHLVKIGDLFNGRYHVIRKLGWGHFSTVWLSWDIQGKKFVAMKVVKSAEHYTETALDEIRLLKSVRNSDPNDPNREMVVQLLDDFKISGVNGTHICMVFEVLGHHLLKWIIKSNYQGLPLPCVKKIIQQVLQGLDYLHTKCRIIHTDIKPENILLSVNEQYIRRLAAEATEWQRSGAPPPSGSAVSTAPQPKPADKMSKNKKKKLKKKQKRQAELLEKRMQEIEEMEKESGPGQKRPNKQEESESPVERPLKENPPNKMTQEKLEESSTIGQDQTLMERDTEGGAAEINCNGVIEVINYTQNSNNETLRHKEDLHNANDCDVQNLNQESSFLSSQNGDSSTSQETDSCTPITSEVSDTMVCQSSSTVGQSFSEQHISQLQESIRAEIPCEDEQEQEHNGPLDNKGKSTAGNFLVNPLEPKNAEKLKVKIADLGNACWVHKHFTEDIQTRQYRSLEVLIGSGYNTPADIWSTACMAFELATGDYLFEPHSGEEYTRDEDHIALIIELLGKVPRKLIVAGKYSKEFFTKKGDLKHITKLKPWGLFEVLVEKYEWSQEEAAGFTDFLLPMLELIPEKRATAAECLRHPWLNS

Turning to `COc1ccccc1N1CCN(c2ncnc3[nH]nc(Br)c23)CC1`, the inhibition (in general, the relative decrease from the control value, in per cent) in experiment [1] amounted to 12%; in experiment [2], 12%; in experiment [3], 27%; in [4], 8%; in [5], 34%; in [6] it was 18%. Moreover, the inhibition was 18% in experiment [7], 34% in [8], 17% in experiment [9] and 78% in experiment [10].

Take `O=C(NCCCNc1nc(Nc2cccc(NC(=O)N3CCCC3)c2)ncc1I)c1cccs1`: the inhibition was 43% in experiment [1]; 12% in [2]; 2% in [3]; 10% in experiment [4]; 84% in [5]; 48% in [6]. Also, the inhibition is 39% in [7], 18% in experiment [8], 38% in [9] and 25% in experiment [10].

For `Cc1n[nH]c2ccc(-c3cncc(OC[C@@H](N)Cc4c[nH]c5ccccc45)c3)cc12`, the inhibition came to 81% in experiment [1]; 27% in [2]; 78% in [3]; 1% in experiment [4]; 42% in experiment [5]; 75% in experiment [6]. Further, the inhibition in experiment [7] is -2%; in experiment [8] it was 68%; in experiment [9], 72%; in [10] it was 102%.

The record behind these values is ChEMBL document CHEMBL1250448, “Inhibitor hijacking of Akt activation” (Nat Chem Biol, 2009).
